# Laboratory results: PubChem BioAssay AID623887 (Johns Hopkins Ion Channel Center, 2012)
# Values joined by “and” are separate entries in the source; they are usually repeats but may differ in a detail not shown here. Equal entries are not always repeated. Active and inactive are the calls of the source.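 The calls were made as follows: active = blocks the KCNK9 potassium channel at some tested concentration and gives a dose response curve; inactive = the rest.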
# Target: Potassium channel subfamily K member 9 (Homo sapiens) (UniProt Q9NPC2)
# Assay: KCNK9 two-pore potassium channel inhibitors, SAR follow-up, cell-based, round 4 (AID 623887)
# Conditions: HEK293-KCNK9 thallium flux, FluxOR fluorescence
# Outline: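 Test system: tetracycline-induced HEK293 cells stably expressing the KCNK9 channel; signal: kinetic FluxOR fluorescence of thallium influx, 110 s after stimulus; reagent: Potassium/thallium sulfate stimulus buffer (5x stock); incubation: dye 90 min, compound 20 min at room temperature; repeats: replicate measurements at each compound concentration; dosing: multi-concentration series of test compound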
# Sequence of Potassium channel subfamily K member 9 (Homo sapiens) (Q9NPC2 whole entry, looked up): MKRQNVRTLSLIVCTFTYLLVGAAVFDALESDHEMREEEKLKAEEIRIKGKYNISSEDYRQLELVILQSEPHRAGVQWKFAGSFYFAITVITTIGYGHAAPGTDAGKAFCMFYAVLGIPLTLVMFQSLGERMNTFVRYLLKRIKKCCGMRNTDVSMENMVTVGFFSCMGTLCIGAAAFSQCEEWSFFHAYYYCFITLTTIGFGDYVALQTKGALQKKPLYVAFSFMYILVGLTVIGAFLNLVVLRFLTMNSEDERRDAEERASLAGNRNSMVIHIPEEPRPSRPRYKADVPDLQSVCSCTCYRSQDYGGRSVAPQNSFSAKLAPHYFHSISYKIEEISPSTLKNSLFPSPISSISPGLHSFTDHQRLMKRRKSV
row,Compound,IC50
1,CC(C1CC2CCC1C2)n1c(SCCc2ccccn2)nnc1-c1ccco1 (stereo not drawn),3.09 µM
2,C[C@H](C1CCCCC1)n1c(-c2ccccc2F)n[nH]c1=S,0.683 µM
3,COc1ccc(CSc2nnc(-c3ccco3)n2C(C)C2CC3CCC2C3)cc1OC (stereo not drawn),0.547 µM
4,COc1ccc(C(=O)CCSc2nnc(-c3ccco3)n2C(C)C2CC3CCC2C3)cc1OC (stereo not drawn),0.663 µM
5,C[C@@H]([C@@H]1CC2CC[C@H]1C2)n1c(-c2ccsc2)n[nH]c1=S,0.146 µM and 0.544 µM
6,C[C@H]([C@@H]1CC2CC[C@H]1C2)n1c(-c2ccco2)n[nH]c1=S,0.053 µM
7,CC(C1C[C@H]2CCC1C2)n1c(-c2ccsc2)n[nH]c1=S (stereo partly drawn),0.582 µM
8,COc1cccc(-c2n[nH]c(=S)n2[C@H](C)[C@@H]2CC3CC[C@H]2C3)c1,0.467 µM
9,C[C@H](C1CCCCC1)n1c(-c2ccsc2)n[nH]c1=S,0.428 µM
10,C[C@H]([C@@H]1CC2CC[C@H]1C2)n1c(-c2ccccc2F)n[nH]c1=S,0.169 µM
11,COc1cccc(-c2nnc(SSc3nnc(-c4cccc(OC)c4)n3C(C)C3CC4CCC3C4)n2C(C)C2CC3CCC2C3)c1 (stereo not drawn),28 µM
12,CCCC(=O)C1CCN(c2ncnc3c2CN(C(=O)c2ccc(-c4ccccc4)cc2)CC3)CC1,0.141 µM
13,CC([C@@H]1CC2CC[C@H]1C2)n1c(-c2ccsc2)n[nH]c1=S (stereo partly drawn),0.18 µM
14,CC(C1CC2CCC1C2)n1c(SCC(=O)N2CCN(C)CC2)nnc1-c1ccco1 (stereo not drawn),28 µM
15,COc1ccc(CC(=O)NCc2ccccc2-c2ccccc2C(=O)NCc2ccc(F)cc2F)cc1,3.2 µM
16,C[C@@H]([C@@H]1CC2CC[C@H]1C2)n1c(-c2ccco2)n[nH]c1=S,0.181 µM and 0.128 µM
17,COc1ccc(NC(=O)CSc2nnc(-c3ccco3)n2C(C)C2CC3CCC2C3)cc1OC (stereo not drawn),18.3 µM
18,COc1cccc(-c2n[nH]c(=S)n2[C@H](C)C2CCCCC2)c1,3.42 µM
19,CC(C1CC2CCC1C2)n1c(SCCc2cccc(O)c2)nnc1-c1ccco1 (stereo not drawn),1.83 µM
20,CC(C1CC2CCC1C2)n1c(-c2ccco2)nn(CCc2ccncc2)c1=S (stereo not drawn),0.223 µM
21,COc1cccc(CCSc2nnc(-c3ccco3)n2C(C)C2CC3CCC2C3)c1 (stereo not drawn),1.19 µM

# Same assay, conditions: HEK293-KCNK9 thallium flux, FluxOR fluorescence; at 30 µM (top of the series)
row,Compound,"flux ratio, lower = inhibition"
1,CC(C1CCN(C)CC1)n1c(-c2ccco2)n[nH]c1=S (stereo not drawn),inactive
2,CC(C1CC2CCC1C2)n1c(SCCN2CCOCC2)nnc1-c1ccco1 (stereo not drawn),inactive
